Results as given in ChEMBL document CHEMBL4196223 (J Med Chem, 2018).
Where a SMILES comes first, the peptide text is derived from it. Bridges are numbered along the chain shown (N, C = ends).

What was measured:
Assay type in all cases: cell-based
[1] = target: Nicotinic acetylcholine receptor alpha6/alpha3/beta4 (Rattus norvegicus) (UniProt P04757+P12392+P43143); assay: Antagonist activity at rat alpha6/alpha3beta4 nAChR nACHR expressed in Xenopus laevis oocytes assessed as inhibition of acetyl choline-induced membrane currents at 10 uM pre-incubated for 5 mins prior to acetyl choline pulse at -70 mV potential by two-electrode voltage clamp assay
[2] = target: Nicotinic acetylcholine receptor alpha6/alpha3/beta4 (Rattus norvegicus, UniProt P04757+P12392+P43143); assay: Antagonist activity at rat alpha6/alpha3beta4 nAChR nACHR expressed in Xenopus laevis oocytes assessed as inhibition of acetyl choline-induced membrane currents pre-incubated for 5 mins prior to acetyl choline pulse at -70 mV potential by two-electrode voltage clamp assay
Chain of Nicotinic acetylcholine receptor alpha6/alpha3/beta4 (P04757 whole entry): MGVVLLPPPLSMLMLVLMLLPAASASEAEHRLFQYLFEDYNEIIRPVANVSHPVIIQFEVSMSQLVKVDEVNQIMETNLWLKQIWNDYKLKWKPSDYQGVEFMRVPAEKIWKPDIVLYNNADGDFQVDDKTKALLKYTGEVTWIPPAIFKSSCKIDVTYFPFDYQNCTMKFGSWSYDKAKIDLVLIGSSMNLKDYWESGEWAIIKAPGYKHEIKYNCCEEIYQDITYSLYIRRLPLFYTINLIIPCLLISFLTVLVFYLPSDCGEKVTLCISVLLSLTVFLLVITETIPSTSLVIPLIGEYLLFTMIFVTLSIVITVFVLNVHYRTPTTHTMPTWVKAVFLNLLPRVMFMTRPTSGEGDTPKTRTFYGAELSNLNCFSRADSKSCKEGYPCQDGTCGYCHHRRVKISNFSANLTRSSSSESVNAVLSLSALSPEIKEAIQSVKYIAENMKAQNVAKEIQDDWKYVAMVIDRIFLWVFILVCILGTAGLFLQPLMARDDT
Chain of Nicotinic acetylcholine receptor alpha6/alpha3/beta4 (P12392 whole entry): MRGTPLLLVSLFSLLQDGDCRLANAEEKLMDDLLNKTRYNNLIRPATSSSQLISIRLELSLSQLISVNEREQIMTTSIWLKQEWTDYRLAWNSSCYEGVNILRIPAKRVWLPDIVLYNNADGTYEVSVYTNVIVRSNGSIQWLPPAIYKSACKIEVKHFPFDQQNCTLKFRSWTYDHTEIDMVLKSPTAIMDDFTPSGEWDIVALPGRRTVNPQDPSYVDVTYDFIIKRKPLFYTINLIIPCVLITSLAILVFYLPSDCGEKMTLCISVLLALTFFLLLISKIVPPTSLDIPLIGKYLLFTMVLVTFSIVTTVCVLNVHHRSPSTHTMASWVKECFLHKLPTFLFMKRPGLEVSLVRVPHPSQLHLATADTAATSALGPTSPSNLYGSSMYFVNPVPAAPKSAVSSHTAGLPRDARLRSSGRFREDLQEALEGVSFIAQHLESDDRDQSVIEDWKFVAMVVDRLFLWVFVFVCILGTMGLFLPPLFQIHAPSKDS
Chain of Nicotinic acetylcholine receptor alpha6/alpha3/beta4 (P43143 whole entry): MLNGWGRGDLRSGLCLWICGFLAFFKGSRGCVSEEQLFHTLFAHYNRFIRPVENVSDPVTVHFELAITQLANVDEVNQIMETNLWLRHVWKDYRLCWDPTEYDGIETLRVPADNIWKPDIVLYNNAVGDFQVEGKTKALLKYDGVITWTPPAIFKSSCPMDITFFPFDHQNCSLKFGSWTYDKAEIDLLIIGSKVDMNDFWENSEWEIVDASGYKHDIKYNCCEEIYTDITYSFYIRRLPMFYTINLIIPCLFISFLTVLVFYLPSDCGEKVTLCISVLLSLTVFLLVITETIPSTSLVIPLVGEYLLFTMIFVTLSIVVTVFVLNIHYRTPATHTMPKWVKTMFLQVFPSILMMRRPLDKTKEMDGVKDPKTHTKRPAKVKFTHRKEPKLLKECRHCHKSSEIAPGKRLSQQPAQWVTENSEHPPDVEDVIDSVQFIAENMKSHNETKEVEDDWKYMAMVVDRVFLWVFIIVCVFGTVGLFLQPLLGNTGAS
Method in brief: (§1)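 Rat subunit cRNAs (equimolar, ≥10 ng each) were expressed in oocytes held at 17 °C in ND96 and clamped at -70 mV 2-5 days after injection. Perfusate was ND96 with 0.1 mg/mL BSA and 1 µM atropine. After 5 min toxin exposure, 100 µM ACh was applied for 1 s/min. % response was fitted to a Hill equation for IC50 and nH, at room temperature, n=3-6.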

[3] = target: Neuronal acetylcholine receptor; alpha3/beta4 (Rattus norvegicus, UniProt P04757+P12392); assay: Antagonist activity at rat alpha3beta4 nACHR expressed in Xenopus laevis oocytes assessed as inhibition of acetyl choline-induced membrane currents pre-incubated for 5 mins prior to acetyl choline pulse at -70 mV potential by two-electrode voltage clamp assay; method in brief: as §1
Chain of Neuronal acetylcholine receptor; alpha3/beta4 (P04757 whole entry): as the sequence (P04757 whole entry) above
Chain of Neuronal acetylcholine receptor; alpha3/beta4 (P12392 whole entry): as the sequence (P12392 whole entry) above

[4] = target: Neuronal acetylcholine receptor; alpha3/beta4 (Rattus norvegicus) (UniProt P04757+P12392); assay: Antagonist activity at rat alpha3beta4 nACHR expressed in Xenopus laevis oocytes assessed as inhibition of acetyl choline-induced membrane currents at 10 uM pre-incubated for 5 mins prior to acetyl choline pulse at -70 mV potential by two-electrode voltage clamp assay
[5] = target: Neuronal acetylcholine receptor subunit alpha-7 (Rattus norvegicus, UniProt Q05941); assay: Antagonist activity at rat alpha7 nACHR expressed in Xenopus laevis oocytes assessed as inhibition of acetyl choline-induced membrane currents pre-incubated for 5 mins prior to acetyl choline pulse at -70 mV potential by two-electrode voltage clamp assay
Chain of Neuronal acetylcholine receptor subunit alpha-7 (Q05941 whole entry): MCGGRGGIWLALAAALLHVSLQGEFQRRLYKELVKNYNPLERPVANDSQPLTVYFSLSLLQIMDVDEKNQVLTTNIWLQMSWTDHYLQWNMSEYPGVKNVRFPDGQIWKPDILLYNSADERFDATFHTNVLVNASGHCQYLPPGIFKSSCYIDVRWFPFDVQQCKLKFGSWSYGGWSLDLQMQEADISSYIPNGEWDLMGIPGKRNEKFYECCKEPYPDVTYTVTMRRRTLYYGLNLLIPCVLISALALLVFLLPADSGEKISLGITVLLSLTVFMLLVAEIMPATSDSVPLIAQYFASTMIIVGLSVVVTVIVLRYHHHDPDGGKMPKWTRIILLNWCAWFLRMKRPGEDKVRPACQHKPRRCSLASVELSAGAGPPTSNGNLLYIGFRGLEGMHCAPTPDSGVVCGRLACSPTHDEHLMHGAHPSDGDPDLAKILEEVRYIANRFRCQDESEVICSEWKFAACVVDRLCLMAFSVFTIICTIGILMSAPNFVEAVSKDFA

[6] = target: Nicotinic acetylcholine receptor alpha9/alpha10 (Rattus norvegicus, UniProt P43144+Q9JLB5); assay: Antagonist activity at rat alpha9alpha10 nACHR expressed in Xenopus laevis oocytes assessed as inhibition of acetyl choline-induced membrane currents pre-incubated for 5 mins prior to acetyl choline pulse at -70 mV potential by two-electrode voltage clamp assay
Chain of Nicotinic acetylcholine receptor alpha9/alpha10 (P43144 whole entry): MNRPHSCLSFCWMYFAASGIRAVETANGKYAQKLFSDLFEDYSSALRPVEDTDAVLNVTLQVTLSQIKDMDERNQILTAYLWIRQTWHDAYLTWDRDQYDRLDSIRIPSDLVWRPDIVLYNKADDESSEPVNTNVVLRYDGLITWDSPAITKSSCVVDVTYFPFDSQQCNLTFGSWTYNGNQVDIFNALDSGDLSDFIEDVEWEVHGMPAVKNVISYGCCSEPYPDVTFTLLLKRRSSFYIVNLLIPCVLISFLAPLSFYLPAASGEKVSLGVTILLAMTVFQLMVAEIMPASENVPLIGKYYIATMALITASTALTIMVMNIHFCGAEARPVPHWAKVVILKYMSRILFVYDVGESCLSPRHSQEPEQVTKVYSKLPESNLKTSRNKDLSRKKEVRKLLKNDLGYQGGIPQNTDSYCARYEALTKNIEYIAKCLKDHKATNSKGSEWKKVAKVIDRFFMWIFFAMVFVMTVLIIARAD
Chain of Nicotinic acetylcholine receptor alpha9/alpha10 (Q9JLB5 whole entry): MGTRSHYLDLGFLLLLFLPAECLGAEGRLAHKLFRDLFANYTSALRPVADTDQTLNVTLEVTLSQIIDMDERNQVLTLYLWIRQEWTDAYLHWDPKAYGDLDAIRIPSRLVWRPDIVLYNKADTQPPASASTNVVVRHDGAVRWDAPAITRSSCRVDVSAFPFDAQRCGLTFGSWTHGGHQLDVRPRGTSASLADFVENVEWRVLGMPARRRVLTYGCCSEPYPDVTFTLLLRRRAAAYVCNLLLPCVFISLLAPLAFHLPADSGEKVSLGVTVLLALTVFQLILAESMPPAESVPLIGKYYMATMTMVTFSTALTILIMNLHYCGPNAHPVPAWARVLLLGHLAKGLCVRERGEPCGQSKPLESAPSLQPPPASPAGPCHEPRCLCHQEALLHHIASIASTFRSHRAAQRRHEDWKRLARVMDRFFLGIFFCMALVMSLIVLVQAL

SMILES: CC[C@H](C)[C@@H]1NC(=O)[C@@H]2CCCN2C(=O)[C@H](CO)NC(=O)[C@H](CCSC)NC(=O)[C@H](C)NC(=O)[C@H](CCC(=O)O)NC(=O)[C@@H]2CSSC[C@H](NC(=O)CN)C(=O)N[C@@H](CSSC[C@@H](C(N)=O)NC1=O)C(=O)N[C@@H](CO)C(=O)N[C@@H](Cc1cnc[nH]1)C(=O)N1CCC[C@H]1C(=O)N[C@@H](C(C)C)C(=O)N2 (H-GCCSHPVCEAMSPIC-NH2; disulfide 2-8, 3-15)
- inhibition [1]: < 50%

SMILES: CC[C@H](C)[C@@H]1NC(=O)[C@@H]2CCCN2C(=O)[C@H](CO)NC(=O)[C@H](CCSC)NC(=O)[C@H](C)NC(=O)[C@H](CC(=O)O)NC(=O)[C@@H]2CSSC[C@H](NC(=O)CN)C(=O)N[C@@H](CSSC[C@@H](C(N)=O)NC1=O)C(=O)N[C@@H](CO)C(=O)N[C@@H](Cc1cnc[nH]1)C(=O)N1CCC[C@H]1C(=O)N[C@@H](C(C)C)C(=O)N2
- inhibition [1]: < 50%

SMILES: CC[C@H](C)[C@@H]1NC(=O)[C@@H]2CCCN2C(=O)[C@H](CO)NC(=O)[C@H](CCSC)NC(=O)[C@H](C)NC(=O)[C@H](Cc2cnc[nH]2)NC(=O)[C@@H]2CSSC[C@H](NC(=O)CN)C(=O)N[C@@H](CSSC[C@@H](C(N)=O)NC1=O)C(=O)N[C@@H](CO)C(=O)N[C@@H](Cc1cnc[nH]1)C(=O)N1CCC[C@H]1C(=O)N[C@@H](C(C)C)C(=O)N2 (H-GCCSHPVCHAMSPIC-NH2; disulfide 2-8, 3-15)
- IC50 [2]: 19 nM
- IC50 [3]: 2 nM

SMILES: CC[C@H](C)[C@@H]1NC(=O)[C@@H]2CCCN2C(=O)[C@H](CO)NC(=O)[C@H](CCSC)NC(=O)[C@H](C)NC(=O)[C@H](CC(=O)O)NC(=O)[C@@H]2CSSC[C@H](NC(=O)CN)C(=O)N[C@@H](CSSC[C@@H](C(N)=O)NC1=O)C(=O)N[C@@H](CO)C(=O)N[C@@H](Cc1cnc[nH]1)C(=O)N1CCC[C@H]1C(=O)N[C@H](C(C)C)C(=O)N2
- inhibition [4]: < 50%
- inhibition [1]: < 50%

SMILES: CC[C@H](C)[C@@H]1NC(=O)[C@@H]2CCCN2C(=O)[C@H](CO)NC(=O)[C@H](CCSC)NC(=O)[C@H](C)NC(=O)[C@H](Cc2ccccc2)NC(=O)[C@@H]2CSSC[C@H](NC(=O)CN)C(=O)N[C@@H](CSSC[C@@H](C(N)=O)NC1=O)C(=O)N[C@@H](CO)C(=O)N[C@@H](Cc1cnc[nH]1)C(=O)N1CCC[C@H]1C(=O)N[C@@H](C(C)C)C(=O)N2 (H-GCCSHPVCFAMSPIC-NH2; disulfide 2-8, 3-15)
- IC50 [2]: 10 nM
- IC50 [3]: 11 nM

SMILES: CC[C@H](C)[C@@H]1NC(=O)[C@@H]2CCCN2C(=O)[C@H](CO)NC(=O)[C@H](CCSC)NC(=O)[C@H](C)NC(=O)[C@H](CCCCN)NC(=O)[C@@H]2CSSC[C@H](NC(=O)CN)C(=O)N[C@@H](CSSC[C@@H](C(N)=O)NC1=O)C(=O)N[C@@H](CO)C(=O)N[C@@H](Cc1cnc[nH]1)C(=O)N1CCC[C@H]1C(=O)N[C@@H](C(C)C)C(=O)N2 (H-GCCSHPVCKAMSPIC-NH2; disulfide 2-8, 3-15)
- IC50 [5]: > 10000 nM
- IC50 [6]: > 10000 nM
